Test results reported in PubChem BioAssay.
The source made the active and inactive calls.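 The calls were made as follows, unless noted: active = GFP response above 150% of the DMSO level; inconclusive = fewer than 70 events counted for a yeast strain; inactive = the rest.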

How the values were obtained:
[1] = hit retest on RPL19A-GFP reporter strain – cell-based, S. cerevisiae, flow cytometry, cherry picks, mother/daughter gates, confirmation (AID 2270;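 active = GFP response below 50% of the DMSO control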); conditions: 3 h, at 10 µM, stronger effect = lower value, 100 = same GFP as DMSO wells
[2] = yeast TOR pathway reporter LAP4-GFP change – cell-based, cherry picks, flow cytometry, mother/daughter gates, confirmation (AID 2271;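 active = GFP response above 150% of the DMSO control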;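 also: ratio of sample to DMSO plate mean so 100% equals DMSO level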); conditions: S. cerevisiae LAP4-GFP strain, 3 h, at 10 µM, stronger effect = higher value, 100 means same as DMSO control
Summary of the method: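 Material: Alexa 633-stained baker's yeast GFP-fusion strain; Compound dosing: single test-compound dose, 10 µM final; Incubation: 30 °C, 3 h compound incubation, rotating; Detection: HT flow cytometry, GFP fluorescence channel; Control set: positive rapamycin (400 ng/mL), negative DMSO.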

[3] = TOR pathway reporter MEP2-GFP, retest of hits – S. cerevisiae, flow cytometry GFP, cherry picks, confirmation (AID 2272;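 active = GFP response above 150% of the DMSO control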;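 also: ratio of well signal to plate DMSO mean so 100% equals DMSO level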); conditions: S. cerevisiae MEP2-GFP strain, 3 h, at 10 µM, stronger effect = higher value
[4] = yeast AGP1-GFP fluorescence change, single-dose – cell-based, flow cytometry, S. cerevisiae, cherry picks, confirmation (AID 2273);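 also: median GFP channel fluorescence over the whole cell population gate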; conditions: S. cerevisiae AGP1-GFP strain, 3 h, at 10 µM
[5] = TOR pathway CIT2 reporter hit retest – S. cerevisiae, GFP fusion, cherry picks, mother/daughter gates, confirmation (AID 2274); conditions: S. cerevisiae CIT2-GFP strain, flow cytometry, 3 h, at 10 µM, stronger effect = higher value
[6] = measured here: daughter cell gate
[7] = measured here: mother cell gate
[8] = measured here: daughter cell gate response
[9] = measured here: mother cell gate response

Structure (SMILES) | GFP response vs DMSO [1] | GFP response vs DMSO [1, 6] [%] | GFP response vs DMSO [1, 7] [%] | GFP response relative to DMSO [2] | GFP response relative to DMSO [2, 8] [%] | GFP response relative to DMSO [2, 9] [%] | GFP response vs DMSO [3] | GFP response, % of DMSO [4] | GFP response, % of DMSO [5] | GFP response, % of DMSO [5, 6] [%] | GFP response, % of DMSO [5, 7] [%]
O=S(=O)(Nc1ccc(Br)cc1)c1cccc2nonc12 | 97.4% (inactive) | 97.5 | 98.3 | 96.5% (inactive) | 95 | 95.6 | 99.5% (inactive) | 93.8% (inactive) | 97.8% (inactive) | 98.3 | 95.6
CCN(CC)Cc1csc2ccc(Br)cc12 | 98.4% (inactive) | 97.8 | 98.2 | 96.2% (inactive) | 97.2 | 99.3 | 102% (inactive) | 100% (inactive) | 97.8% (inactive) | 96.5 | 98.7
COC(=O)c1cc(N2C(=O)C3C(C2=O)C2(C)C=CC3(C)O2)ccc1Cl (stereo not drawn) | 101% (inactive) | 101 | 92.5 | 193% (active) | 173 | 177 | 110% (inactive) | 106% (inactive) | 101% (inactive) | 109 | 88.6
Oc1ccc(-c2nc3ccccn3c2NCc2ccco2)cc1 | 96.8% (inactive) | 98.4 | 97.1 | 101% (inactive) | 99.2 | 99.3 | 102% (inactive) | 96.2% (inactive) | 103% (inactive) | 105 | 101
Cc1cccc(CSCc2ccc(C(=O)NC(C)C)o2)c1 | 101% (inactive) | 98.1 | 101 | 99.5% (inactive) | 95.9 | 99.4 | 96.8% (inactive) | 101% (inactive) | 102% (inactive) | 103 | 99.3
CC(=O)NC1(C(F)(F)F)C(=O)Nc2c1c(=O)[nH]c(=O)n2CCc1ccccc1 (stereo not drawn) | 99.6% (inactive) | 98.4 | 98.6 | 97% (inactive) | 97.5 | 97.3 | 107% (inactive) | 95.7% (inactive) | 88.6% (inactive) | 90.2 | 88.2
Cn1cnnc1SCC(=O)Nc1nc(-c2ccc(F)cc2)cs1 | 100% (inactive) | 99.1 | 101 | 97% (inactive) | 95.9 | 97.3 | 103% (inactive) | 99.4% (inactive) | 102% (inactive) | 103 | 102
O=C(CN1CCCC1)Nc1cc(C(F)(F)F)cc(C(F)(F)F)c1 | 101% (inactive) | 110 | 100 | 98.9% (inactive) | 102 | 98.4 | 68.3% (inactive) | 102% (inactive) | 98.6% (inactive) | 99.3 | 97.1
Cc1ccc(-c2nc3ccccn3c2NC(=O)c2ccco2)cc1 | 94.9% (inactive) | 96.4 | 95 | 98.9% (inactive) | 97.5 | 98.4 | 101% (inactive) | 98.4% (inactive) | 104% (inactive) | 103 | 104
O=C1/C(=C/c2ccccn2)COc2ccccc21 | 94.2% (inactive) | 96.4 | 91.2 | 135% (inactive) | 130 | 134 | 110% (inactive) | 95.5% (inactive) | 94.4% (inactive) | 99.3 | 88.2
CC(C)(C)n1nc(-c2ccc(Cl)cc2)c2c(N)ncnc21 | 44.2% (active) | 39.7 | 45.6 | 191% (active) | 172 | 195 | 118% (inactive) | 106% (inactive) | 44.4% (inactive) | 46.1 | 42.4
COC(=O)Cn1c(C)c(/C=C/c2cc[n+](C)cc2)c2ccccc21 | 100% (inactive) | 99.6 | 101 | 119% (inactive) | 121 | 117 | 129% (inactive) | 99.7% (inactive) | 117% (inactive) | 121 | 113
Cc1ccc(N2C(=O)C3C4C=CC(CNC(=S)N5CCN(c6ccccc6)CC5)(O4)C3C2=O)cc1 (stereo not drawn) | 102% (inactive) | 101 | 101 | 89% (inactive) | 94.1 | 92.1 | 100% (inactive) | 96.5% (inactive) | 110% (inactive) | 105 | 113
O=C(O)CCC(=O)Nc1ccc(S(=O)(=O)c2ccc(NC(=O)CCC(=O)O)cc2)cc1 | 98.5% (inactive) | 100 | 97.7 | 102% (inactive) | 97.5 | 102 | 106% (inactive) | 100% (inactive) | 98.6% (inactive) | 99.3 | 99.3
c1cnc2c(SCc3ccc(-c4nnco4)cc3)cccc2c1 | 98.2% (inactive) | 96.4 | 97.5 | 108% (inactive) | 108 | 110 | 106% (inactive) | 104% (inactive) | 94.4% (inactive) | 90.5 | 96
O=C(COC(=O)c1n[nH]c2ccccc12)c1cccc(Br)c1 | 96.5% (inactive) | 95.6 | 94.8 | 101% (inactive) | 101 | 99.5 | 101% (inactive) | 102% (inactive) | 100% (inactive) | 95.8 | 100
COc1ccc(C(=O)Oc2ccc(/C=N/NC(=O)c3ccccc3OC)cc2[N+](=O)[O-])cc1 | 102% (inactive) | 103 | 101 | 87.2% (inactive) | 87.8 | 86.7 | 104% (inactive) | 101% (inactive) | 104% (inactive) | 104 | 100

Structure (SMILES) | GFP response vs DMSO [1] | GFP response vs DMSO [1, 6] [%] | GFP response vs DMSO [1, 7] [%] | GFP response relative to DMSO [2] | GFP response relative to DMSO [2, 8] [%] | GFP response relative to DMSO [2, 9] [%] | GFP response vs DMSO [3] | GFP response, % of DMSO [4] | GFP response, % of DMSO [5] | GFP response, % of DMSO [5, 6] [%] | GFP response, % of DMSO [5, 7] [%]
Cc1cc(OCC(=O)Nc2ccc(S(=O)(=O)N3CCN(C)CC3)cc2)ccc1Br | 98% (inactive) | 98.7 | 97.3 | 97.7% (inactive) | 99 | 97.4 | 101% (inactive) | 106% (inactive) | 101% (inactive) | 101 | 103
CC1=NNC(=O)/C1=C\c1cn(-c2ccccc2)nc1-c1cccs1 | 92.6% (inactive) | 88 | 89.6 | 288% (active) | 122 | 269 | 103% (inactive) | 120% (inactive) | 119% (inactive) | 93.8 | 114
COC(=O)c1ccc(NC(=O)c2nc(S(=O)(=O)Cc3cccc(C)c3)ncc2Cl)cc1 | 98.4% (inactive) | 96.1 | 98.7 | 103% (inactive) | 102 | 106 | 100% (inactive) | 95.7% (inactive) | 88.7% (inactive) | 88.3 | 86.9
O=C(O)c1ccccc1C(=O)Nc1ccccc1 | 101% (inactive) | 101 | 99.5 | 94.4% (inactive) | 92.6 | 95.2 | 96.8% (inactive) | 104% (inactive) | 102% (inactive) | 101 | 101
C/C(=N/NC(=O)c1ccc(C(C)(C)C)cc1)c1ccccn1 | 110% (inactive) | 107 | 101 | 231% (active) | 197 | 209 | 126% (inactive) | 90% (inactive) | 112% (inactive) | 115 | 98.2
CC1CC2=C(CC1/C=N/NC(N)=S)C(C)(C)CCC2 (stereo not drawn) | 96.4% (inactive) | 92.7 | 95.3 | 110% (inactive) | 106 | 113 | 107% (inactive) | 97.5% (inactive) | 91.5% (inactive) | 88.4 | 90.7
Cc1ccc(-c2nnn(CC(=O)N(CC(=O)NC3CCCC3)c3ccc(F)cc3)n2)o1 | 97.4% (inactive) | 98.4 | 96.8 | 97% (inactive) | 95.9 | 96.2 | 99% (inactive) | 104% (inactive) | 100% (inactive) | 103 | 99.3
CCCN(Cc1nnc(-c2ccccc2Cl)o1)C(=O)c1cc([N+](=O)[O-])cc([N+](=O)[O-])c1 | 97.3% (inactive) | 98.4 | 96.1 | 97.7% (inactive) | 96 | 98.4 | 101% (inactive) | 98.6% (inactive) | 94.4% (inactive) | 94 | 94.9
COCCNc1c(-c2ccc(O)cc2)nc2ccc(Cl)cn12 | 97.6% (inactive) | 97.4 | 97.7 | 99.2% (inactive) | 99.2 | 98.3 | 98.3% (inactive) | 93.1% (inactive) | 98.3% (inactive) | 99.1 | 97.3
COc1ccccc1NC(=O)c1ccc([N+](=O)[O-])o1 | 102% (inactive) | 102 | 101 | 120% (inactive) | 115 | 122 | 102% (inactive) | 99.3% (inactive) | 107% (inactive) | 108 | 106
COc1ccc(C2N(c3ccc(Cl)cc3)N=C(C(C)=O)N(C)N2C(C)=O)cc1 (stereo not drawn) | 100% (inactive) | 99.6 | 100 | 104% (inactive) | 101 | 103 | 101% (inactive) | 101% (inactive) | 106% (inactive) | 106 | 106
O=C(c1ccc([N+](=O)[O-])o1)N1CCN(c2nc3c(F)cc(F)cc3s2)CC1 | 80.1% (inactive) | 78 | 67.5 | 250% (active) | 169 | 232 | 197% (active) | 102% (inactive) | 142% (inactive) | 108 | 121
Cc1c(CC(C)C)nc(N)c(C#N)c1-c1ccccc1 | 98.4% (inactive) | 99.8 | 99.7 | 94.2% (inactive) | 89.3 | 92.6 | 102% (inactive) | 98.7% (inactive) | 102% (inactive) | 102 | 100
Cc1nc2ccccc2c(=O)n1/N=C/c1ccc([N+](=O)[O-])o1 | 104% (inactive) | 108 | 104 | 121% (inactive) | 120 | 121 | 116% (inactive) | 102% (inactive) | 121% (inactive) | 128 | 115
O=C(c1cccc2ccccc12)N1CCN(c2ccccc2F)CC1 | 97.8% (inactive) | 92.9 | 95.7 | 102% (inactive) | 99.1 | 102 | 101% (inactive) | 102% (inactive) | 94.4% (inactive) | 92 | 93.2
CCC(CC)C(=O)Nc1cccc(/C(C)=N/NC(=O)c2ccccc2Cl)c1 | 98.6% (inactive) | 97 | 99.1 | 99.8% (inactive) | 103 | 99.3 | 102% (inactive) | 100% (inactive) | 100% (inactive) | 99.7 | 102
